Results: ChEMBL document CHEMBL4043297, “Synthesis and Structure-Activity Relationships of the Novel Antimalarials 5-Pyridinyl-4(1 H)-Pyridones” (J Med Chem, 2018)
Converted amounts (≈) assume the structure as drawn. Blank lines part the entries; values can stand above or below the molecule they belong to.

Legend:
[1] = Half life in CD1 mouse at […], iv as bolus dose by LC-MS/MS method; format: ADME, organism-based; conditions: in vivo
Plasmodium yoelii = experiment: Schizontocidal activity against Plasmodium yoelii infected in CD1 mouse administered via oral gavage as qd for 4 days starting 1 hr post infection by YOYO-1 dye-based flow cytometric method; format: functional
Procedure, shortened: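 Blood schizontocidal activity was tested in a modified 4-day suppressive test in mice infected with P. yoelii. Four oral doses were given by gavage over four days.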

[2] = Tmax in CD1 mouse at 11.512 mg/kg administered via oral gavage by LC-MS/MS method; format: ADME, organism-based; conditions: in vivo
Procedure, shortened: (§1)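 Specific pathogen-free female CD1 (Hsd:ICR) mice, 8–10 weeks old, housed in the institutional animal facility. Each compound was given intravenously at a low dose and orally at a higher dose. Vd, clearance, t1/2, Cmax, Tmax, AUC0-t, AUC∞ and %F were derived from plasma exposure after each route.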

[3] = Clearance in CD1 mouse at […], iv as bolus dose by LC-MS/MS method; format: ADME, organism-based; conditions: in vivo
[4] = Equilibrium solubility of compound in FeSSIF after 24 hrs by LC-MS method; format: physicochemical
[5] = Cmax in CD1 mouse at 11.512 mg/kg administered via oral gavage by LC-MS/MS method; format: ADME, organism-based; set-up: dose 11.512 mg/kg, route oral; conditions: in vivo, 11.51 mg/kg
Procedure, shortened: (§2)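 Specific pathogen-free female CD1 (Hsd:ICR) mice, 8 to 10 weeks old. Each compound was given as an intravenous dose and an oral dose at the levels listed. Parameters reported: Vd, clearance, t1/2, Cmax, Tmax, AUC0-t, AUC∞ and %F.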

[6] = Volume of distribution in CD1 mouse at […], iv as bolus dose by LC-MS/MS method; format: ADME, organism-based; conditions: in vivo
[7] = Oral bioavailability in CD1 mouse at 11.512 mg/kg administered via gavage by LC-MS/MS method; format: ADME, organism-based; conditions: in vivo; procedure, shortened: as §2
serum albumin = serum albumin (Homo sapiens, UniProt P02768); experiment: Binding affinity to human serum albumin by HPLC method; format: ADME; conditions: read-out: PB (converted)
[8] = AUC (0 to t) in CD1 mouse at 11.512 mg/kg administered via oral gavage by LC-MS/MS method; format: ADME, organism-based; conditions: in vivo; procedure, shortened: as §2
[9] = Equilibrium solubility of compound in FaSSIF after 24 hrs by LC-MS method; format: physicochemical
[10] = AUC (infinity) in CD1 mouse at 11.512 mg/kg administered via oral gavage by LC-MS/MS method; format: ADME, organism-based; set-up: dose 11.512 mg/kg, time infinity, route oral; conditions: in vivo, 11.51 mg/kg; procedure, shortened: as §2
Plasmodium falciparum = experiment: Antimalarial activity against Plasmodium falciparum 3D7A infected in human RBC after 48 hrs by [3H]-hypoxanthine incorporation assay; format: functional
[11] = Volume of distribution in CD1 mouse at 1.45 mg/kg, iv as bolus dose by LC-MS/MS method; format: ADME, organism-based; conditions: in vivo; procedure, shortened: as §1
[12] = Clearance in CD1 mouse at 1.45 mg/kg, iv as bolus dose by LC-MS/MS method; format: ADME, organism-based; conditions: in vivo; procedure, shortened: as §2
[13] = AUC (0 to t) in CD1 mouse at 8.7 mg/kg administered via oral gavage by LC-MS/MS method; format: ADME, organism-based; conditions: in vivo; procedure, shortened: as §2
[14] = Tmax in CD1 mouse at 8.7 mg/kg administered via oral gavage by LC-MS/MS method; format: ADME, organism-based; conditions: in vivo; procedure, shortened: as §1
[15] = AUC (infinity) in CD1 mouse at 8.7 mg/kg administered via oral gavage by LC-MS/MS method; format: ADME, organism-based; set-up: dose 8.7 mg/kg, route oral, time infinity; conditions: in vivo; procedure, shortened: as §2
[16] = Half life in CD1 mouse at 1.45 mg/kg, iv as bolus dose by LC-MS/MS method; format: ADME, organism-based; conditions: in vivo; procedure, shortened: as §2
[17] = Oral bioavailability in CD1 mouse at 8.7 mg/kg administered via gavage by LC-MS/MS method; format: ADME, organism-based; conditions: in vivo; procedure, shortened: as §1
[18] = Cmax in CD1 mouse at 8.7 mg/kg administered via oral gavage by LC-MS/MS method; format: ADME, organism-based; set-up: dose 8.7 mg/kg, route oral; conditions: in vivo; procedure, shortened: as §2

Chain of serum albumin (P02768 whole entry): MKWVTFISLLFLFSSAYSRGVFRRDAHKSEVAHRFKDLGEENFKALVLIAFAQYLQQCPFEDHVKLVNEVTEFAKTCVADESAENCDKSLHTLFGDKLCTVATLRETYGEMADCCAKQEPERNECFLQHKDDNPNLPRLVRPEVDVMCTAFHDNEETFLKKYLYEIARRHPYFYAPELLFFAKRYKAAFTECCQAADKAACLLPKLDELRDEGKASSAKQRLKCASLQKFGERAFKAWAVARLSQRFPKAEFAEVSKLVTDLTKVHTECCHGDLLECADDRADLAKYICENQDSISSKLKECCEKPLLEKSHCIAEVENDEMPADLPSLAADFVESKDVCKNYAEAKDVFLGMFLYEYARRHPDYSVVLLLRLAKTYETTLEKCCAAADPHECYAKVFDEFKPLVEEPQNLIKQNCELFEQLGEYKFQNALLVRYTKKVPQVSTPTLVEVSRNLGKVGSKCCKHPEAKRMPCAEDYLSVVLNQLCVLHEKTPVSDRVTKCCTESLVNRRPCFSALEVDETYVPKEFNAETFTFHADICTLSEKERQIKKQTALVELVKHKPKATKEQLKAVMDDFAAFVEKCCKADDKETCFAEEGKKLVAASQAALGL

- half-life [1]: 33.8 h
- Tmax [2]: 10 h
- clearance [3]: 0.26 mL/min/kg
- solubility thermodynamic at 24 h [4]: 1.33 µg/mL (≈ 3.35 µM)
- Cmax [5]: 6380 ng/mL
- Vd [6]: 0.75 L/kg
- bioavailability [7]: 30%
- fraction unbound (serum albumin): 0.05
- AUC(0-t) [8]: 204 µg·h/mL
- solubility thermodynamic at 24 h [9]: < 1 µg/mL
- AUC(0-inf) [10]: 226 µg·h/mL
- IC50 (Plasmodium falciparum): 0.01 µM
SMILES: Cc1[nH]c(C)c(-c2ccc(-c3ccc(C(F)(F)F)cc3F)nc2)c(=O)c1Cl
- ED50 (Plasmodium yoelii): 0.08 mg/kg

- Vd [11]: 1.11 L/kg
- clearance [12]: 1.76 mL/min/kg
- AUC(0-t) [13]: 110 µg·h/mL
- Tmax [14]: 1 h
- fraction unbound (serum albumin): 0.05
- AUC(0-inf) [15]: 111 µg·h/mL
- half-life [16]: 7.4 h
- bioavailability [17]: 133%
- IC50 (Plasmodium falciparum): 0.034 µM
- Cmax [18]: 8540 ng/mL
SMILES: Cc1[nH]c(CO)c(-c2ccc(-c3ccc(OC(F)(F)F)cc3)nc2)c(=O)c1Cl
- ED50 (Plasmodium yoelii): 0.4 mg/kg
